The source of these data is ChEMBL document CHEMBL1137693, “Antiamoebic coumarins from the root bark of Adina cordifolia and their new thiosemicarbazone derivatives” (Eur J Med Chem, 2009).

A value given as a limit tells only on which side of the number the result lay.

This data set in a line: Cytotoxicity against rat H9c2 cells assessed as cell viability at 3.125 to 200 ug/ml after 48 hrs by MTT assay. It is filed as cell-based. The settings on record: read-out: Activity. Summed up:
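Rat H9c2 cardiac myoblasts maintained in high-glucose DMEM with 10% heat-inactivated FBS and antibiotics at 37 °C, 5% CO₂. Subconfluent cells exposed 48 h to 3.125–200 μg/ml. MTT (5 mg/ml) added for 45 min at 37 °C; formazan dissolved in acid isopropanol, absorbance read at 570 nm (reference 655 nm). Viability relative to untreated controls; triplicate.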
(In general: Tetrazolium assays rely on reduction of a dye to a coloured formazan, in cell work by metabolically active cells.)
`C/C(=N\NC(=S)N1CCC(Cc2ccccc2)CC1)c1c(O)ccc2ccc(=O)oc12`: the viability at 48 h is > 80%.

As to `C/C(=N\NC(=S)NCc1ccccc1)c1c(O)ccc2ccc(=O)oc12`, the viability at 48 h was > 80%.

On to `C/C(=N\NC(=S)NC12CC3CC(CC(C3)C1)C2)c1c(O)ccc2ccc(=O)oc12`, for which the viability at 48 h is > 80%.
